Screening results: PubChem, several laboratories
Hits are enriched below; roughly 3.4% of the tested compounds scored in any of these assays.
LANA-H2B inh = blocks KSHV LANA binding to histone H2A/H2B; Q9QR71; cell-free LANA-H2A/H2B peptide, fluorescence polarization; inhibition, % (test concentration not listed); 0.6% of 320,000 active; AID 2629; in the data active = inhibition mostly above about 10%, no sharp cut-off; inactive = mostly below about 6.7%
zfTRPN1 agonist = activates the zebrafish TRPN1 channel | HEK293 zebrafish TRPN1-YFP, Fluo-8 calcium fluorescence; 100% = response to 87 µM carbachol | activation, % at 3 µM | 0.18% of 220,000 active;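 active = activation above its plate's cutoff, the mean activation of test wells on that plate plus 3 SD, cut at about 19% in these data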
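System: zebrafish TRPN1-YFP in HEK293 cells / Dosing: 3 µM single point / Timing: dye loading 1 h at 37 °C, then 30 min room temperature / Signal: Fluo-8 calcium fluorescence, excitation 470-495 nm, emission 515-575 nm / Read-out basis: percent activation from peak over basal fluorescence ratio, control-normalized / Control set: high carbachol 87 µM, low DMSO alone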
TAAR1 antag = human TAAR1 antagonism | Q96RJ0 | inhibition, % at 3 µM | CHO RD-HGA16 TAAR1, Fluo-8 calcium fluorescence, antagonist | 1.5% of 360,000 active | AID 624466;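 active = inhibition above a per-plate cutoff, the mean inhibition of test compounds on that plate plus 3 SD, cut at about 49% in these data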
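Test system – hTAAR1-expressing CHO RD-HGA16 cells, Gα16-coupled · Reagent – β-PEA at EC80 concentration, post-compound challenge · Compound dosing – 3 µM, single point · Timing – 140 s kinetic read after compound, 140 s after agonist · Detection – Fluo-8 intracellular calcium dye fluorescence, real-time kinetic reads · Control set – DMSO and EC80 PEA controls · Repeats – n of 1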
GPR7 antagonist = blocks human GPR7 receptor signaling; P48145; GPR7-expressing cells, fluorescence antagonist assay; inhibition, % at 4.4 µM; 1.1% of 290,000 active; in the data active = inhibition above about 16%, passing the limit was not always enough;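 note: cells stimulated with the agonist NPW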
TRPML3 ag = agonists of human TRPML3 channel; Q8TDD5; AID 1448; 0.29% of 220,000 active; activation, % at 3 µM; HEK293 TRPML3-YFP, Fluo-8 calcium fluorescence; 100% = the carbachol control signal;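 active = activation above its plate's cutoff, the mean activation of the plate's test wells plus 3 SD, cut at about 12% in these data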
Target sequence (Q8TDD5 whole entry, looked up): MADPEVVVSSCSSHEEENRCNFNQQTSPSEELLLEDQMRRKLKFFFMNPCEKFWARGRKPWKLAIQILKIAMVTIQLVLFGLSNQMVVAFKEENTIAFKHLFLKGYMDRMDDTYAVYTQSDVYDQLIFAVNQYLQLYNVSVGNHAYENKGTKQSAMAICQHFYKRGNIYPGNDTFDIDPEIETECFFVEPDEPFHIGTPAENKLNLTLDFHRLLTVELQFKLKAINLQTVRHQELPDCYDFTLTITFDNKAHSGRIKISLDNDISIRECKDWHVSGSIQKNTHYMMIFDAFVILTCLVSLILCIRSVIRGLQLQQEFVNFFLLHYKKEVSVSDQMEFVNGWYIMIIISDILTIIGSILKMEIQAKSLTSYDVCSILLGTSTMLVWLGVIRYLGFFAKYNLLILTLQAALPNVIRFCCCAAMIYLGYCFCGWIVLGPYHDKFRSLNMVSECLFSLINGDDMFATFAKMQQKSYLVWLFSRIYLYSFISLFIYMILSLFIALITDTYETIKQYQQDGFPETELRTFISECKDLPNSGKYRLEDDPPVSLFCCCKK
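Test system: TRPML3-YFP stable HEK293 cells. Doses: single point at 3 µM. Incubation: dye loading 1 h 37 °C then 30 min ambient, 125 s read. Signal: Fluo-8 calcium dye fluorescence, ex 470-495, em 515-575 nm. Measure: percent activation from peak-to-basal fluorescence ratio, scaled between DMSO and carbachol.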
TAAR1 agonist = agonists of human TAAR1; Q96RJ0; CHO RD-HGA16 TAAR1, Fluo-8 calcium fluorescence; vehicle wells 0%, saturating PEA agonist 100%; activation, % at 3 µM; 0.99% of 360,000 active;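 active = activation above the mean activation of all test compounds in the run plus 3 SD, cut at about 38% in these data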
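Test system: RD-HGA16 (CHO) cells co-expressing Gα16 and hTAAR1; dosing: one-point dosing at 3 µM (nominal); timing: 17-24 h seeding, 75 min 37 °C dye, 30 min RT; signal: kinetic Fluo-8 calcium fluorescence; read-out basis: % activation relative to PEA EC100 response; controls: DMSO and PEA EC100; replicates: n 1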
TAAR1 nonsel count = nonselective antagonism, TAAR1 counter-screen. shares compounds with TAAR1 antag. counterscreen cell line, calcium fluorescence, antagonist mode. inhibition, % at 3 µM. 77% of 2,400 active; in the data active = inhibition above about 22%;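 note: CHO-Ga16 host cells stimulated with ATP at an EC80 level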
TAAR1 ant conf = confirmation of human TAAR1 antagonists. AID 651785. inhibition, % at 3 µM. TAAR1-expressing cells, fluorescence antagonist read-out. 40% of 2,400 active. shares compounds with TAAR1 antag; in the data active = inhibition above about 49%;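 note: CHO-Ga16 host cells challenged with agonist PEA near its EC80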
Ga16 nonsel ag = nonselective Ga16 agonist in TAAR1 antagonist counter-screen. activation, % at 3 µM. shares compounds with TAAR1 antag. Ga16-expressing cells, calcium fluorescence, agonist counterscreen. 18% of 2,400 active; in the data active = activation above about 12%
TAAR1 ag counter = activates human TAAR1 in antagonist counter-screen. shares compounds with TAAR1 antag. hTAAR1 cell line, fluorescence activation, agonist mode. activation, % at 3 µM. 2% of 2,400 active; in the data active = activation above about 37%;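 note: CHO cells stably expressing TAAR1 with calcium dye readout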
Each line names hits and unclear results; the compound was inactive in the other large screens (follow-up assays come after a bar, where shown).

C=CCn1c(C)nnc1SCC(=O)Nc1ccccc1C(=O)NC1CC1	none (no result: LANA-H2B inh, zfTRPN1 agonist, GPR7 antagonist, TRPML3 ag)
COc1cccc(/C=N/NC(=O)c2cc(C34CC5CC(CC(C5)C3)C4)[nH]n2)c1	TAAR1 antag 57 | TAAR1 nonsel count 23 | TAAR1 ant conf inactive | Ga16 nonsel ag inactive | TAAR1 ag counter inactive
COc1ccccc1-c1nnc(C2CCN(S(=O)(=O)c3cccc([N+](=O)[O-])c3)CC2)o1	none (no result: zfTRPN1 agonist, TRPML3 ag)
CCN(C(=O)c1cccc(Br)c1)C1CCS(=O)(=O)C1 (centres undefined)	none (no result: zfTRPN1 agonist, GPR7 antagonist, TRPML3 ag)
CCOC(=O)C1=CN(Cc2cccc(-c3cccnc3)c2)S(=O)(=O)N(C)C1C (centres undefined)	TAAR1 antag 49.4 (no result: LANA-H2B inh, zfTRPN1 agonist, GPR7 antagonist, TRPML3 ag) | TAAR1 nonsel count 21.5 | TAAR1 ant conf inactive | Ga16 nonsel ag inactive | TAAR1 ag counter inactive
O=C(NCCCCc1ccccc1)C1CC(c2ccc(C(F)(F)F)cc2)=NO1 (centres undefined)	TAAR1 antag 84 (no result: zfTRPN1 agonist, GPR7 antagonist, TRPML3 ag) | TAAR1 nonsel count 23 | TAAR1 ant conf inactive | Ga16 nonsel ag inactive | TAAR1 ag counter inactive
Cc1[nH]c2ccccc2c1CC(=O)Nc1ccc(Nc2cccnc2)c(-c2ccc(OC(F)(F)F)cc2)c1	none (no result: LANA-H2B inh, zfTRPN1 agonist, GPR7 antagonist, TRPML3 ag)
NC1=NC[C@H](Cc2ccc(O)cc2)N1CCCCC1CCCCC1	none (no result: zfTRPN1 agonist, GPR7 antagonist, TRPML3 ag)
CC(C)(C)c1ccc(C(=O)N2CCC(=O)N([C@H](COCc3ccccc3)Cc3ccccc3)CC2)cc1	TAAR1 antag 71 (no result: LANA-H2B inh, zfTRPN1 agonist, GPR7 antagonist, TRPML3 ag) | TAAR1 nonsel count 27 | TAAR1 ant conf 50 | Ga16 nonsel ag inactive | TAAR1 ag counter inactive
NS(=O)(=O)c1ccc(CCNc2ccn3nc(-c4ccccc4)cc3n2)cc1	none (no result: LANA-H2B inh, zfTRPN1 agonist, GPR7 antagonist, TRPML3 ag)
CCOC(=O)C1=C(COC(=O)/C=C/c2cccc(Br)c2)NC(=O)NC1C (centres undefined)	TAAR1 antag 59 (no result: zfTRPN1 agonist, GPR7 antagonist, TRPML3 ag) | TAAR1 nonsel count inactive | TAAR1 ant conf inactive | Ga16 nonsel ag inactive | TAAR1 ag counter inactive
Cc1noc(C)c1-c1ccc(C(=O)Nc2cccc(NS(C)(=O)=O)c2)c2occc12	TAAR1 antag 60 (no result: LANA-H2B inh, zfTRPN1 agonist, GPR7 antagonist, TRPML3 ag) | TAAR1 nonsel count 33 | TAAR1 ant conf inactive | Ga16 nonsel ag inactive | TAAR1 ag counter inactive
O=C1CCc2ccc(OCCCCN3CCN(c4cccc(Cl)c4Cl)CC3)cc2N1	TAAR1 antag 63.0 | TAAR1 nonsel count 46.3 | TAAR1 ant conf inactive | Ga16 nonsel ag 15.8 | TAAR1 ag counter inactive
COc1ccccc1C(=O)N1CCC2CCN(C(=O)OC(C)(C)C)C2C1 (centres undefined)	none (no result: LANA-H2B inh, zfTRPN1 agonist, GPR7 antagonist, TRPML3 ag)
COc1cccc(/C=C/c2nc(C#N)c(NCC(C)C)o2)c1	none (no result: zfTRPN1 agonist, TRPML3 ag)
O=C(Nc1cccnc1)c1sc(Nc2ccccc2)nc1-c1ccccc1	TAAR1 antag 59 | TAAR1 nonsel count 34 | TAAR1 ant conf inactive | Ga16 nonsel ag inactive | TAAR1 ag counter inactive
CN1C(=O)[C@@]2(C3=C(CCCC3=O)OC3=C2C(=O)CC(C)(C)C3)c2ccccc21	none (no result: LANA-H2B inh, zfTRPN1 agonist, GPR7 antagonist, TRPML3 ag)
O=c1[nH]c(CSc2nnc(-c3cccnc3)n2C2CCCCC2)nc2ccccc12	TAAR1 antag 65.0 | TAAR1 nonsel count 27.6 | TAAR1 ant conf 55.9 | Ga16 nonsel ag inactive | TAAR1 ag counter inactive
O=C(/C=C(\Nc1ccc(Br)c(F)c1)c1ccccc1)c1ccccc1	none (no result: LANA-H2B inh, zfTRPN1 agonist, GPR7 antagonist, TRPML3 ag)
COc1ccc(C(=O)Nc2cc(C(=O)c3ccccc3)c(C)oc2=O)cc1	none
Cc1ccc(NC(=O)Cn2nc(C(=O)O)c3ccccc3c2=O)cc1S(=O)(=O)N1CCCCCC1	TAAR1 antag 102 (no result: LANA-H2B inh, zfTRPN1 agonist, GPR7 antagonist, TRPML3 ag) | TAAR1 nonsel count 36 | TAAR1 ant conf inactive | Ga16 nonsel ag inactive | TAAR1 ag counter inactive
